Reference: ChEMBL document CHEMBL1765001, “Synthesis and pharmacological evaluation of thieno[2,3-b]pyridine derivatives as novel c-Src inhibitors” (Bioorg Med Chem, 2011)
Calls of active or inactive are those of the source. The calls are words filed in the database; no cut-off is given here.

Key:
[1] = target: T1, Proto-oncogene tyrosine-protein kinase Src (Homo sapiens, UniProt P12931); experiment: Inhibition of c-SRC in human HCT116 cells assessed as phosphorylated FAK level after 5 hrs by Western blot assay; assay type: cell-based; conditions: HCT-116
T1 sequence (P12931 2-536 limits assumed): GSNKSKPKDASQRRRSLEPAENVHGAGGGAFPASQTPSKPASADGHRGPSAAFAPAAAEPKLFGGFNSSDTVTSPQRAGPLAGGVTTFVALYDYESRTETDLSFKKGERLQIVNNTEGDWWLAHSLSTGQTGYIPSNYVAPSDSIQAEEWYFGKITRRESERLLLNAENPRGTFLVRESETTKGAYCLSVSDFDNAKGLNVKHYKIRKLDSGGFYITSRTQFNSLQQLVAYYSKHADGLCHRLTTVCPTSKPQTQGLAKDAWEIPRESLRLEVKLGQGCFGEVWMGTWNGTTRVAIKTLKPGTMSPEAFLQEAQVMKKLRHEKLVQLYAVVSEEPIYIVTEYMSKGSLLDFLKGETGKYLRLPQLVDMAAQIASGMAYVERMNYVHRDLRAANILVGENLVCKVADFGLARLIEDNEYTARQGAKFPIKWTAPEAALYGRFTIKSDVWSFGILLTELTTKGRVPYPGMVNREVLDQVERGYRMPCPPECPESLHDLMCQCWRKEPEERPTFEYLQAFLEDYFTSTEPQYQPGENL
Method in brief: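 HCT116 colon carcinoma cells seeded overnight, serum-starved, treated with inhibitors 5 h at 3 and 10 µM final; lysed in 2X Laemmli buffer, gradient SDS-PAGE, PVDF transfer. Phospho-FAK by anti-pTyr861, total FAK on separate blot; ratio by film densitometry.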

[2] = target: T1, Proto-oncogene tyrosine-protein kinase Src; experiment: Inhibition of c-SRC assessed as residual activity using KVEKIGEGYYGVVYK as peptide substrate after 20 mins by scintillation counting
Method in brief: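 Radiometric kinase assay: Src kinase ([…] stock diluted to 200 nM in kinase buffer) with peptide substrate (370 µM stock) and inhibitor from 10% DMSO dilution, in buffer with MgCl2, EDTA, DTT; started with 40 µM ATP plus 33P-γ-ATP, 20 min at 30 °C; stopped with 0.85% orthophosphoric acid, phosphocellulose filter capture, scintillation count. IC50 from sigmoidal variable-slope fit of mean data, at least two determinations; DMSO negative control.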

[3] = target: T1, Proto-oncogene tyrosine-protein kinase Src; experiment: Inhibition of c-SRC in EGF-stimulated human A431 cells assessed as phosphorylated STAT3 level by Western blot assay; assay type: cell-based; conditions: A-431
Method in brief: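 A431 epidermoid carcinoma cells starved overnight, stimulated 10 min with EGF (100 ng/ml), lysed in 2X Laemmli buffer; phospho-STAT3 detected with anti-pTyr705 antibody, total STAT3 on a separate blot; pSTAT3/total STAT3 ratio by densitometry of X-ray films. DMSO with EGF set as 100% phosphorylation; 4-anilinoquinoline-3-carbonitrile positive control.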

Fibroblast = experiment: Antitumor activity against Src-transformed fibroblasts xenograft model assessed as tumor growth inhibition at 50 mg/kg, ip after 7 days; assay type: functional, organism-based; design: dose 50 mg/kg
[4] = target: T1, Proto-oncogene tyrosine-protein kinase Src

| Compound | Activity [1] [µM] | IC50 [2] [nM] | also measured |
| --- | --- | --- | --- |
| COc1cc(Nc2c(C#N)cnc3cc4cc(OCCN5CCOCC5)c(OC)cc4cc23)c(Cl)cc1Cl | – | – | Activity (Fibroblast): Active |
| Nc1c(C(=O)N/N=C/c2cccc3ccccc23)sc2ncccc12 | – | > 10000 | – |
| O=C(Cc1ccc(-c2ccc(OCCN3CCOCC3)cc2)cn1)NCc1ccccc1 [TIRBANIBULIN] | – | – | IC50 [4]: 20 nM |
| CN(C)CCNc1nc2sc(C(=O)N/N=C/c3cccn3C)c(N)c2cc1Cc1ccccc1 | – | 3870 | – |
| Cc1cc(C)c2c(N)c(C(=O)N/N=C/c3cccn3CCN(C)C)sc2n1 | – | > 10000 | – |
| CCCc1cc2c(N)c(C(=O)N/N=C/c3cccn3C)sc2nc1NCCN(C)C | – | 2080 | – |
| Cc1cc(C(F)(F)F)nc2sc(C(=O)N/N=C/c3cccc4ccccc34)c(N)c12 | – | 1340 | – |
| Cn1cncc1/C=N/NC(=O)c1sc2ncccc2c1N | – | 1300 | – |

Continued, in another order:

| Activity [1] [µM] | IC50 [2] [nM] | Compound | also measured |
| --- | --- | --- | --- |
| 3 | 107 | CN(C)CCNc1cc(-c2ccccc2)c2c(N)c(C(=O)N/N=C/c3cccc4ccccc34)sc2n1 | – |
| – | 269 | Cc1cc(C)c2c(N)c(C(=O)N/N=C/c3cccc4ccccc34)sc2n1 | Activity [3]: 10 µM |
| > 10 | 230 | Cc1cc(NCCN(C)C)nc2sc(C(=O)N/N=C/c3cccc4ccccc34)c(N)c12 | – |
| 3 | 40 | CN(C)CCNc1cc(Cc2ccccc2)c2c(N)c(C(=O)N/N=C/c3cccn3C)sc2n1 | – |
| – | 840 | Cc1cc(C)c2c(N)c(C(=O)N/N=C/c3cccn3C)sc2n1 | – |
| – | 769 | Cc1cc(C)c2c(N)c(C(=O)N/N=C/c3cncn3C)sc2n1 | Activity [3]: > 10 µM |
| 10 | 246 | Cc1cc(NCCN(C)C)nc2sc(C(=O)N/N=C/c3cccn3C)c(N)c12 | – |
| > 10 | 330 | Cc1cc(C(F)(F)F)nc2sc(C(=O)N/N=C/c3cncn3C)c(N)c12 | – |
| 3 | 68 | CN(C)CCNc1cc(-c2ccccc2)c2c(N)c(C(=O)N/N=C/c3cccn3C)sc2n1 | – |
| 10 | 63 | CCCc1cc(NCCN(C)C)nc2sc(C(=O)N/N=C/c3cccn3C)c(N)c12 | – |
| 3 | 32 | CN(C)CCNc1cc(-c2ccccc2)c2c(N)c(C(=O)N/N=C/c3cncn3C)sc2n1 | – |
